PAFAH1B3 inh: inhibitors of human PAFAH1B3; recombinant PAFAH1B3, FP-rhodamine probe, fluorescence polarization; inhibition, % at 3.39 µM; 340,000 tested, 0.28% active; AID 492972;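 active = inhibition above the screen-wide average of all tested compounds plus 3 SD, cut at about 25% in these data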
ASAP1 GAP inh: inhibitors of human ASAP1 ArfGAP activity. 360,000 tested, 0.19% active. Q9ULH1. ASAP1-stimulated ARF1 GTP hydrolysis, GDP FP detection. inhibition, % at 16.5 µM. AID 624377; in the data active = inhibition above about 25%
Target sequence (Q9ULH1 325-724 limits assumed): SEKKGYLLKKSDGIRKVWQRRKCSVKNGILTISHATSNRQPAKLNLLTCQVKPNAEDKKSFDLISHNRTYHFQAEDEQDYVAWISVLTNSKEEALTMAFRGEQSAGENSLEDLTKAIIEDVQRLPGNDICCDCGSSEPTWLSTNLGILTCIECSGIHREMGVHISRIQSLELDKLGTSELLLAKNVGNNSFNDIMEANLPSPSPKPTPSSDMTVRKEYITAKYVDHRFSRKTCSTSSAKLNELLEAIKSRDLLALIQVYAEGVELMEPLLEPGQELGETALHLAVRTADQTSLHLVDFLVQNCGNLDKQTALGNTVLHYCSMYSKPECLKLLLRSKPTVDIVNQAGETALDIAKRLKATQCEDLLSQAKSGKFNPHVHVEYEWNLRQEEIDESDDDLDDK
PAFAH2 FP inh: inhibitors of human PAFAH2. Q99487. recombinant PAFAH2, FP-rhodamine activity probe, fluorescence polarization. inhibition, % at 3.39 µM. 340,000 tested, 0.99% active. AID 492956;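 active = inhibition above the mean over all tested compounds plus 3 SD, cut at about 30% in these data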;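 note: inhibitors block probe labeling of enzyme so polarization drops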
PAFAH1B2 FP inh: inhibitors of human PAFAH1B2; P68402; AID 492953; recombinant PAFAH1B2, FP-rhodamine activity probe, fluorescence polarization; inhibition, % at 3.39 µM; 340,000 tested, 1.2% active;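 active = inhibition above the mean of all tested compounds plus 3 SD, cut at about 24% in these data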
pPAFAH FP inh: inhibitors of human plasma PAF acetylhydrolase (pPAFAH); Q13093; recombinant pPAFAH, FP-rhodamine probe fluorescence polarization; inhibition, % at 3.39 µM; 330,000 tested, 1.5% active; AID 463082;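 active = inhibition above the mean inhibition across the screen plus 3 SD, cut at about 25% in these data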;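 note: inhibitors block binding of the rhodamine activity-based probe so polarization drops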
ARFGAP1 inhibitor: inhibits rat ARF GTPase activating protein 1 | Arfgap1-stimulated ARF1 GTP hydrolysis, GDP FP detection | AID 651572 | 360,000 tested, 0.26% active | inhibition, % at 16.5 µM;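 active = inhibition above a per-plate limit, mean inhibition of low control wells plus 3 SD, cut at about 25% in these data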
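system = rat Arfgap1 catalytic domain, aa 1-136 | technique = FP, GDP Alexa 633 tracer displaced from anti-GDP antibody, 620/688 nm | compound = one concentration, 16.5 µM, DMSO 1.26% | medium = HEPES-based buffer, pH 7.5 | timing = compound-enzyme preincubation 20 min, reaction 120 min, detection 60 min, 25 °C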
PAFAH2 FP conf: PAFAH2 (human) inhibition, confirmed | shares compounds with PAFAH2 FP inh | recombinant PAFAH2, FP-rhodamine activity probe, fluorescence polarization | inhibition, % at 3.39 µM | 2,300 tested, 65% active;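 active = mean inhibition over three repeats above a set limit taken from the earlier primary screen, cut at about 30% in these data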;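 note: inhibitor blocks binding of rhodamine activity probe so polarization falls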
Hits are given with their value; i = inactive; nt = not tested or not shown. Only some compounds are listed: those with a hit (about 2.8% of all), similar ones and a draw of the others.

SMILES	PAFAH1B3 inh	ASAP1 GAP inh	PAFAH2 FP inh	PAFAH1B2 FP inh	pPAFAH FP inh	ARFGAP1 inhibitor	PAFAH2 FP conf
CCc1ccc(C(=O)OCC(=O)N2CCCCCC2)cc1	i	i	38.1	i	i	i	i
Cc1cc(O)c(/C=N/Nc2cccc(Cl)c2)c(=O)o1	i	i	38.2	i	i	i	30.4
Cc1cc(C(=O)COC(=O)c2ccc(O)cc2)c(C)n1CC(F)(F)F	i	i	31.4	i	i	i	i
COc1cc(C(=O)C(=O)N2CCN(c3ccccc3)CC2)cc(OC)c1OC	nt	i	nt	nt	nt	i	nt
COc1ccc(C(=O)OCC(=O)NC2CC2)cc1OC	i	i	66.6	i	i	i	55.1
C=CCOc1ccc(C2C3=C(CCCC3=O)N(CC(=O)O)C3=C2C(=O)CCC3)cc1OCC	i	i	i	i	i	i	nt
CCc1ccc(C=C2SC(=S)N(CCCC(=O)Nc3ccc(C(=O)O)cc3)C2=O)cc1	nt	i	nt	nt	nt	i	nt
C#CC1(NC(=S)Nc2cccc(OC)c2)CCCCC1	nt	i	nt	nt	nt	i	nt
Cc1ccc2nc(-c3ccc(SCC(=O)Nc4nnc(C)s4)nc3)[nH]c2c1	i	i	i	i	i	i	nt
Cc1ccc(S(=O)(=O)N2CCOCC2)cc1C(=O)Nc1cc(S(=O)(=O)N2CCCCC2)ccc1O	i	i	30.3	i	nt	i	i
C=CCn1c(C)cc(C(=O)COC(=O)c2ccc(N)c([N+](=O)[O-])c2)c1C	i	i	81	i	i	i	80
CCc1cccc(NC(=O)COC(=O)/C=C/c2cccs2)c1	i	i	72.7	i	i	i	78.1
O=[N+]([O-])c1ccc(SCCc2ccncc2)cc1	i	i	34.4	i	i	i	i
COc1cccc(NC(=O)COC(=O)c2c(F)cccc2F)c1	i	i	57	i	i	i	i
O=C(NCCc1ccc(C(F)(F)F)cc1)C1CCC(=O)N(CCc2cccc(F)c2)C1 (centres undefined)	i	i	i	i	i	i	nt
Nc1nc2c(ncn2[C@@H]2O[C@H](CNC(=O)[C@H](N)Cc3cncn3COCc3ccccc3)[C@@H](O)[C@H]2O)c(=O)[nH]1	nt	i	nt	nt	nt	i	nt
Cc1ccc(N2C(=O)[C@@H]3[C@H](C2=O)[C@H]2C=CC=NN2[C@@H]3C(=O)Nc2ccc(Cl)cc2)cc1	i	i	i	i	i	i	nt
O=C(CCN1C(=O)c2ccccc2S1(=O)=O)Nc1cccc(F)c1	i	i	i	i	i	i	nt
CCS(=O)(=O)c1ccc(OC)c(N=Nc2ccc(O)c3ncccc23)c1	i	i	i	i	i	i	nt
O=C(COC(=O)c1ccco1)NCc1ccccc1Cl	i	i	58.2	i	i	i	37.7
CCCCCCn1c(=O)n2n(c1=O)[C@@H]1CN(S(=O)(=O)c3ccc(C)cc3)C[C@]1(O)[C@@H](OC(=O)NCc1ccc(OC)c(OC)c1)C2	nt	i	nt	nt	nt	i	nt
CC(=O)Oc1ccc2nc(/C=C/c3ccccc3)oc(=O)c2c1	i	i	76	i	i	i	71
CN(CC(=O)Nc1ccc(F)cc1)C(=O)COC(=O)/C=C/c1cccs1	i	i	i	i	i	i	nt
O=C(O)C1CSC(c2ccco2)N1 (centres undefined)	i	i	31.8	i	i	i	i
CC(=O)Oc1ccc2nc(-c3ccc(Br)o3)oc(=O)c2c1	i	i	46	i	i	i	45
SMILES	PAFAH1B3 inh	ASAP1 GAP inh	PAFAH2 FP inh	PAFAH1B2 FP inh	pPAFAH FP inh	ARFGAP1 inhibitor	PAFAH2 FP conf
Cc1ccc(Cl)cc1NC(=O)COC(=O)c1ccc(CN2CCCC2=O)cc1	i	i	59.9	i	i	i	43.0
Cc1ccc(-c2ccc(/C=C3\C(=O)ON=C3c3ccccc3)o2)c([N+](=O)[O-])c1	i	i	31.7	i	i	i	i
CN(C)S(=O)(=O)c1ccc(C(=O)NCc2nnc(SCC(=O)N3CCCC3)o2)cc1	i	i	i	i	i	i	nt
Cc1ccc(C(=O)NN2C(=O)CSC2=S)cc1	i	i	i	i	i	i	nt
O=C(COC(=O)c1c[nH]c2ccccc12)Nc1ccc([N+](=O)[O-])cc1	i	i	73	i	i	i	73
CCN1C[C@@H]2[C@@H]3C(=O)N(C)C(=O)[C@@H]3[C@](C)(C(=O)OC)N2C1=NC	i	i	i	i	i	i	nt

Screening data: PubChem BioAssay, The Scripps Research Institute Molecular Screening Center
